In test [1] the test system is Aspergillus flavus. Nature of the test: Antifungal activity against Aspergillus flavus by disk diffusion method at 10 ug/disk. The class given is functional, organism-based. The method in brief: (§1)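 Fungi kept on potato dextrose agar at 28 °C. Conidia scraped from 5–15 day PDA cultures into water, cotton-filtered, and adjusted by hemocytometer to ~10^6 CFU/mL. Disks carried 10 µg; DMSO-only disks as negative control. Plates held at 4 °C ≥2 h, then 28 °C; inhibition zone diameter (mm) read after 48 h. Mean of three determinations.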

In test [2] the test system is Fusarium oxysporum. As to the kind of experiment: Antifungal activity against Fusarium oxysporum by disk diffusion method at 10 ug/disk. The class given is functional, organism-based. The method in brief:
as §1

Test [3] relates to Trichoderma. Nature of the test: Antifungal activity against Trichoderma species by disk diffusion method at 10 ug/disk. The class given is functional, organism-based. The method, boiled down: as §1
For test [4], the system named is Fusarium verticillioides. Nature of the test: Antifungal activity against Fusarium moniliforme by disk diffusion method at 10 ug/disk. The class given is functional, organism-based. The method, boiled down:
as §1

Test [5] has as its system Aspergillus niger. Nature of the test: Antifungal activity against Aspergillus niger by disk diffusion method at 10 ug/disk. The class given is functional, organism-based. The method in brief:
as §1

Test [6] concerns Aspergillus flavus. Nature of the test: Antifungal activity against Aspergillus flavus by disk diffusion method at 25 ug/disk. The class given is functional. To be noted: read-out: IZ. The method in brief: (§2)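 Fungi kept on potato dextrose agar at 28 °C; conidia scraped from 5–15 day PDA cultures into distilled water, filtered through sterile cotton, resuspended, adjusted by hemocytometer to about 10^6 CFU/mL. Paper disks bore 25 µg compound, 10 µg nystatin reference, or DMSO alone. Plates at 4 °C ≥2 h, then 28 °C; zone diameter (mm) read at 48 h; mean of three determinations.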

Test [7] relates to Fusarium oxysporum. Nature of the test: Antifungal activity against Fusarium oxysporum by disk diffusion method at 25 ug/disk. The class given is functional. To be noted: read-out: IZ. The method, boiled down: as §2
The test system of test [8] is Trichoderma. Nature of the test: Antifungal activity against Trichoderma species by disk diffusion method at 25 ug/disk. The class given is functional. The conditions noted are these: read-out: IZ. The method, boiled down:
as §2

Test [9] deals with Fusarium verticillioides. As to the kind of experiment: Antifungal activity against Fusarium moniliforme by disk diffusion method at 25 ug/disk. The class given is functional. The conditions noted are these: read-out: IZ. The method, boiled down: as §2
For test [10], the system named is Bacillus subtilis. As to the kind of experiment: Antibacterial activity against Bacillus subtilis by disk diffusion method at 25 ug/disk. The class given is functional. The conditions noted are these: read-out: IZ. The method, boiled down:
(§3)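 Bacteria kept on LB agar, grown in LB broth, spun 10,000 rpm 5 min, pellet taken up in double-distilled water, density set by hemocytometer to about 10^4 CFU/mL for plate inoculation. Paper disks carried 25 µg test compound or 10 µg streptomycin/tetracycline reference; DMSO-only disks as negative control. Plates held at 4 °C ≥2 h, then 28 °C; inhibition zone diameter (mm) read at 24 h; mean of three determinations.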

Test [11] concerns Escherichia coli. Nature of the test: Antibacterial activity against Escherichia coli by disk diffusion method at 25 ug/disk. The class given is functional. The conditions noted are these: read-out: IZ. The method in brief:
as §3

Test [12] deals with Pseudomonas fluorescens. As to the kind of experiment: Antibacterial activity against Pseudomonas fluorescens by disk diffusion method at 25 ug/disk. The class given is functional. To be noted: read-out: IZ. The method in brief:
as §3

Test [13] concerns Xanthomonas campestris. Nature of the test: Antibacterial activity against Xanthomonas campestris pvs by disk diffusion method at 25 ug/disk. The class given is functional. To be noted: read-out: IZ. The method in brief: as §3
Test [14] has as its system Aspergillus niger. Nature of the test: Antifungal activity against Aspergillus niger by disk diffusion method at 25 ug/disk. The class given is functional. The conditions noted are these: read-out: IZ. The method in brief: as §2
For test [15], the system named is Bacillus subtilis. Nature of the test: Antibacterial activity against Bacillus subtilis by disk diffusion method at 10 ug/disk. The class given is functional. To be noted: read-out: IZ.
Test [16] has as its system Escherichia coli. As to the kind of experiment: Antibacterial activity against Escherichia coli by disk diffusion method at 10 ug/disk. The class given is functional. The conditions noted are these: read-out: IZ. The method, boiled down:
as §3

Test [17] concerns Pseudomonas fluorescens. Nature of the test: Antibacterial activity against Pseudomonas fluorescens by disk diffusion method at 10 ug/disk. The class given is functional. To be noted: read-out: IZ.
The subject of test [18] is Xanthomonas oryzae. Nature of the test: Antibacterial activity against Xanthomonas oryzae by disk diffusion method at 25 ug/disk. The class given is functional. The conditions noted are these: read-out: IZ.
Test [19] concerns Xanthomonas campestris. Nature of the test: Antibacterial activity against Xanthomonas campestris pvs by disk diffusion method at 10 ug/disk. The class given is functional. To be noted: read-out: IZ.
For test [20], the system named is Xanthomonas oryzae. As to the kind of experiment: Antibacterial activity against Xanthomonas oryzae by disk diffusion method at 10 ug/disk. The class given is functional. The conditions noted are these: read-out: IZ.

Counter-ions that a name gives are not always drawn.

As to NYSTATIN, the inhibition zone (IZ) worked out at 10 mm in [1]; 14 mm in [2]; 16 mm in test [3]; 12 mm in test [4]; 8 mm in test [5].
Turning to `COc1cc(Br)c(Cn2nnc3ccccc32)cc1OC`, the zone of inhibition at 25 µg/disc in test [6] was found to be 10 mm; in test [7], 14 mm; in test [8], 16 mm; in [9], 13 mm; in test [10] it was 12 mm; in test [11], 15 mm. The zone of inhibition at 25 µg/disc in test [12] was 18 mm; in [13] it was 12 mm; in test [14], 9 mm.
For `CN[C@@H]1[C@H](O[C@H]2[C@H](O[C@H]3[C@H](O)[C@@H](O)[C@H](N=C(N)N)[C@@H](O)[C@@H]3N=C(N)N)O[C@@H](C)[C@]2(O)C=O)O[C@@H](CO)[C@H](O)[C@H]1O` [STREPTOMYCIN SULFATE], the zone of inhibition at 10 µg/disc in test [15] is 12 mm; in [16] it was 14 mm; in test [17], 18 mm.
As to `CCCCn1nnc2ccccc21`, the zone of inhibition at 25 µg/disc in test [6] was 11 mm; in test [7], 14 mm; in test [8], 15 mm; in test [9] it was 12 mm; in test [10], 13 mm; in test [11], 14 mm. In addition, the zone of inhibition at 25 µg/disc in [12] turned out to be 19 mm; in test [13], 12 mm; in [18] it was 12 mm; in test [14] it was 8 mm.
Consider `CCCn1nnc2ccccc21`, for which the zone of inhibition at 25 µg/disc came out at 4 mm in test [6]; 6 mm in test [7]; 1 mm in test [8]; 4 mm in [9]; 6 mm in test [10]; 4 mm in [11]. Further, the zone of inhibition at 25 µg/disc stood at 1 mm in [12], 3 mm in [13], 2 mm in test [18] and 5 mm in test [14].
As to `N#Cc1ccccc1-c1ccc(Cn2nnc3ccccc32)cc1`, the zone of inhibition at 25 µg/disc in test [6] is 17 mm; in test [7], 20 mm; in test [8], 18 mm; in test [9], 17 mm; in test [10] it was 16 mm; in test [11], 18 mm. For the same compound, the zone of inhibition at 25 µg/disc in test [12] stood at 21 mm; in [13], 16 mm; in test [18] it was 15 mm; in [14], 14 mm.
For the compound `O=C(Cn1nnc2ccccc21)c1ccc(Cl)cc1`, the zone of inhibition at 25 µg/disc was 5 mm in [6]; 6 mm in test [7]; 2 mm in test [8]; 3 mm in test [9]; 6 mm in test [10]; 5 mm in [11]. Besides, the zone of inhibition at 25 µg/disc worked out at 3 mm in test [12], 4 mm in test [13], 2 mm in test [18] and 4 mm in [14].
For the compound `CN(C)[C@@H]1C(O)=C(C(N)=O)C(=O)[C@@]2(O)C(O)=C3C(=O)c4c(O)cccc4[C@@](C)(O)[C@H]3C[C@@H]12` [TETRACYCLINE], the zone of inhibition at 10 µg/disc in [19] was determined as 12 mm; in [20] it was 11 mm.
As to `O=[N+]([O-])c1ccc(Cn2nnc3ccccc32)cc1`, the zone of inhibition at 25 µg/disc in test [6] turned out to be 7 mm; in test [7], 9 mm; in test [8] it was 11 mm; in test [9] it was 8 mm; in test [10], 6 mm; in test [11], 7 mm. Moreover, the zone of inhibition at 25 µg/disc is 8 mm in test [12], 4 mm in test [13] and 5 mm in test [14].
With `Cc1cc2c(cc1Cn1nnc3ccccc31)OCO2`, the zone of inhibition at 25 µg/disc in test [6] was 19 mm; in [7], 22 mm; in [8], 20 mm; in test [9] it was 18 mm; in test [10], 18 mm; in test [11], 20 mm. Further, the zone of inhibition at 25 µg/disc is 22 mm in test [12], 18 mm in test [13], 19 mm in test [18] and 16 mm in [14].

For the origin of these results see ChEMBL document CHEMBL1138110, “Microwave-assisted synthesis of N-alkylated benzotriazole derivatives: antimicrobial studies” (2006).
